# Avidin fluor – compound fluoresces at 488/530 nm on avidin beads | compound fluorescence 488/530 nm, flow cytometry; stronger effect = higher value | fluorescence (KMESF) at 10 µM | actives 0.38% (n = 220,000); in the data active means fluorescence above about 47
# Arrestin-AP2 inh – blocks beta-arrestin peptide binding to AP2 adaptin | FITC-arrestin peptide / GST-AP2 beads, flow cytometry; AP2 beta2 appendage carries R879A mutation | inhibition, % at 10 µM | actives 0.31% (n = 340,000) | AID 504490;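 active means inhibition above a set limit, near 3 SD of compounds lacking own fluorescence, cut at about 54% in these data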;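 further: plate controls were DMSO wells for no effect and 5 µM unlabelled arrestin peptide for full effect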
#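 System: GST-tagged AP2 beta2-adaptin appendage (R879A) on 4 µm glutathione beads / Reagent: FITC-arrestin peptide, 50 nM / Detection: HyperCyt-sampled flow cytometry, FL1 channel, ex 488/em 535 nm / Timing: 12 min plus 1 h, RT / Buffer or medium: PBS plus Tween 20 (0.05%) and BSA (0.1%)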
# DSG3 Ab inh – inhibitors of pemphigus antibody binding to human desmoglein-3 | AID 588358 | DSG3-coupled beads, scFv-anti-DSG3-GFP binding, flow cytometry; stronger effect = lower value | P32926 | actives 0.48% (n = 310,000) | binding (percent of control), % at 10 µM;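 active means binding more than 3 SD below its plate's average and above zero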;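 further: hits lower antibody fragment binding to DSG3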
# Target sequence (P32926 whole entry, looked up, the tested form may be a part): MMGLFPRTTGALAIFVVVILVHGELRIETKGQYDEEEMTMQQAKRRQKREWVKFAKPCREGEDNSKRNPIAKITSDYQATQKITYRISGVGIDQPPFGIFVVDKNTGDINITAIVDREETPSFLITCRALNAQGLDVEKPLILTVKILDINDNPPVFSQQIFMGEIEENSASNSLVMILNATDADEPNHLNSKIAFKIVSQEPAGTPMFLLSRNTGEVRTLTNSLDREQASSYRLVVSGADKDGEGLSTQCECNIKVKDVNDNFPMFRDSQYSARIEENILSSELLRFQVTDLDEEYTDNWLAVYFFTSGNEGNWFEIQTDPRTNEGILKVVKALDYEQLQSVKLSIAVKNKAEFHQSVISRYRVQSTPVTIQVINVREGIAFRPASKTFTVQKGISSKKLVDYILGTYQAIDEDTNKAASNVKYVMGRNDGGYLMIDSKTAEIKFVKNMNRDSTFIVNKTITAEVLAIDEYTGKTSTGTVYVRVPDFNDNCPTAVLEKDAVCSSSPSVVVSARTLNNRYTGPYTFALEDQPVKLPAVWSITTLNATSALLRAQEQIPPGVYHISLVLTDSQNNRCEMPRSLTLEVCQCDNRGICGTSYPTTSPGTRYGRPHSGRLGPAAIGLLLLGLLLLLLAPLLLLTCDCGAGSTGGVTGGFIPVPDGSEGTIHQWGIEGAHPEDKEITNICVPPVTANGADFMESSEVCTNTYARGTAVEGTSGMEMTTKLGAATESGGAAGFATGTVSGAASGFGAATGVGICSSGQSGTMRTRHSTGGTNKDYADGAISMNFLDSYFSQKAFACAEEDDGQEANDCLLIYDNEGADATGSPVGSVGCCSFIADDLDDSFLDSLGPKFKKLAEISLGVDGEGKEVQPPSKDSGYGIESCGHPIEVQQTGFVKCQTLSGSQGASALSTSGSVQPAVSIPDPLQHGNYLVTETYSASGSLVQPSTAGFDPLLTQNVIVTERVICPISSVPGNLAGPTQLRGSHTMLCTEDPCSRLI
# GSH bead fluor – GSH bead compound fluorescence profile. actives 0.25% (n = 190,000). fluorescence (KMESF) at 10 µM. AID 1776. GSH beads flow cytometry, compound fluorescence 488/530 nm; stronger effect = higher value; in the data active means fluorescence above about 89;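 further: glutathione beads carrying GST-tagged Bcl family fusion proteins plus one bare bead set; values are compound well signal with DMSO vehicle wells as background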
# * = called active by the depositor; ? = inconclusive; . = no result shown. Shown are actives, neighbours in structure and some others; about 1.1% of the full set was active somewhere.
SMILES,Avidin fluor,Arrestin-AP2 inh,DSG3 Ab inh,GSH bead fluor
COc1ccc(CN2CCN(C(=O)c3ccccc3C(=O)c3ccccc3)CC2)cc1OC,.,14,117,.
CCOc1ccc(S(=O)(=O)NCc2ccccn2)c(C)c1C,.,2,102,.
C=CCOc1c(/C=N\NC(N)=O)cccc1OC,7,26,110,.
Cc1ccc(-c2nc3ccccc3[nH]2)cc1NC(=O)c1sc2cc(Cl)ccc2c1Cl,10,23,121,10
O=c1oc2cc(O)ccc2cc1-c1nc2c(s1)CCc1ccccc1-2,5,7,106,159*
COC(=O)c1ccc(C(=O)OC)c(NC(=O)CSc2ccccn2)c1,87*,8,109,21
COc1ccccc1CN1CC(C(=O)NCCc2ccc(C)o2)CCC1=O (stereo not given),.,37,107,.
CCCN1C(=O)c2ccc(C(=O)Nc3cc(C)on3)cc2C1=O,9,22,.,17
CCOC(=O)c1ccc(-c2nnc(-c3ccc(Cl)cc3Cl)o2)cc1,10,-1,93*,23
C/C(=N\NC(=O)COc1cccc(Cl)c1)c1ccc2c(c1)OCCO2,19,16,.,314*
COC(=O)c1cccc(Cn2c(Cl)c(/C=N/NC(=O)c3ccccc3Cl)sc2=O)c1,36,7,100,26
CCOc1ccccc1C(=O)Nc1cc(C(=O)NCC(C)C)ccc1Cl,13,.,.,29
Cc1cccn2c(=O)nc(SCC(=O)NCCc3ccccc3)nc12,.,2,98,.
COc1ccc(N(CC(=O)NC2CCCCC2)C(=O)CCCC(=O)Nc2ccccn2)c(OC)c1,84*,-8,104,14
Cc1nc(NC(=O)CSc2nccn2C)sc1C(=O)N(C)C,.,28,102,.
CC1CN(S(=O)(=O)c2ccc(Cl)c(C(F)(F)F)c2)CC(C)O1 (stereo not given),7,70*,97,55
CCCc1cc(=O)[nH]c(SCC(=O)c2ccc3c(c2)NC(=O)CO3)n1,179*,42,102,.
O=C(Cc1ccc(Cl)cc1Cl)NC1CCCCCC1,.,5,24*,.
CCOc1ncccc1C(=O)NCCN1C(=O)S/C(=C/c2cccs2)C1=O,5,1,79*,19
COc1ccc(N2CCN(c3nc4cc(C)ccc4cc3C=O)CC2)cc1,.,-5,.,.
CCOc1ccc(/C(O)=C2/C(=O)C(=O)N(CCCN3CCOCC3)C2c2ccc(F)cc2)cc1C (stereo not given),.,-8,104,.
CCN(CC)c1ccc(C(=C2C=CC(=[N+](CC)CC)C=C2)c2ccc(N(CC)CC)cc2)cc1,.,90*,.,.
O=C(NCCc1cccnc1)C1CCC(=O)N(Cc2cccc(C(F)(F)F)c2)C1 (stereo not given),.,5,.,.
COc1ccccc1CSc1nc2c(c(=O)n(C)c(=O)n2C)n1C,.,27,?,.
CCn1c(=O)c(C(=O)Nc2ccccc2F)c(O)c2ccccc21,.,33,107,.
SMILES,Avidin fluor,Arrestin-AP2 inh,DSG3 Ab inh,GSH bead fluor
CCCN(CCC)S(=O)(=O)c1ccc(NS(=O)(=O)c2ccc(F)cc2)cc1,52*,6,98,19
O=C(Nc1ccc2c(c1)OCO2)C1CCN(c2ccc(S(=O)(=O)N3CCOCC3)cc2)CC1,7,-2,66*,8
COC(=O)C1=C(NC(=O)COc2ccc3ccccc3c2)CCS1,10,-3,100,11
COc1ccc(NC(=S)N2CCc3ccccc3C2)cc1OC,9,11,94,26
O=C(Nc1cccc(F)c1)Nc1ccnn1C1CCN(C(=O)CCN2CCCO2)CC1,.,13,0.6*,.
N#CC1=C(N)OC2=C(CC/C2=C\c2ccccc2Cl)C1c1ccccc1Cl (stereo not given),11,1,108,10
Cc1ccc(/C(N)=N/OC(=O)c2ccc3c(c2)OCO3)cc1,13,-5,101,23
O=C(Cc1ccccc1[N+](=O)[O-])NCc1ccc(Cl)cc1Cl,6,0,98,10
CNC(=S)N/N=C/c1c(C)nn(-c2cccc(Cl)c2)c1Cl,13,5,27*,12
Cc1ccc(CN2CCNC(=O)C2CC(=O)NCC(F)(F)F)o1 (stereo not given),5,4,102,9
Cc1ccc2c(c1)CCCN2C(=O)c1ccncc1,131*,6,111,29
CCOC(=O)c1c(NC(=O)C2C3C=CC(C3)C2C(=O)O)sc2c1CCCC2 (stereo not given),14,-8,37*,11
Cc1ccc(C)c(SCC(=O)N(C)CC(=O)Nc2ccc(N3CCOCC3)cc2)c1,.,0,99,.
Cc1occc1-c1nnc(SCCCC(=O)c2ccc(F)cc2)n1C,8,-34,96,259*
COC(=O)c1ccccc1NC(=O)CSc1nc(O)cc(=O)n1C1CCCC1,54*,11,102,22
CC(=O)c1nn(-c2cccc(Br)c2)cc1C(=O)c1ccccc1,5,16,97,28
COc1ccc(S(=O)(=O)N2CCN(C)CC2)cc1C(=O)Nc1ccccc1,.,43,97,.
CCc1c(C)sc(NC(=O)C2CCCO2)c1C#N (stereo not given),3,29,.,139*
CCOCc1c(C(=O)Nc2ccc3nc(N4CCOCC4)sc3c2)oc2ccccc12,.,17,112,.
COc1ccc(NC(=O)Cn2nnc(C(=O)NCc3ccccc3)c2N)cc1Cl,13,5,89*,31
CC(=O)c1ccc(NC(=S)N2CCN(c3cccc(Cl)c3)CC2)cc1,8,-13,97,14
COc1ccc(-c2cn3c(C)c(C(=O)Nc4cccc(C)n4)sc3n2)cc1,198*,34,102,22
c1ccc2sc(Cc3nnc4n3CCCCC4)nc2c1,88*,3,86,25
Cc1cnc(NC(=O)CSc2nnc(COc3c(C)cccc3C)o2)s1,6,4,82*,21
CCOc1ccccc1NC(=O)N1CCC(c2nc3ccccc3[nH]2)CC1,7,-3,104,259*
SMILES,Avidin fluor,Arrestin-AP2 inh,DSG3 Ab inh,GSH bead fluor
Cc1ccc(OCC(=O)OCc2nc3scc(-c4ccccc4)c3c(=O)[nH]2)cc1C,.,-5,99,.
COc1ccc(NC(=O)C(C)N2C(=O)c3ccccc3C2=O)c(OC)c1 (stereo not given),.,5,106,.
Cc1nc2ccc(NC(=O)Cc3cccc(F)c3)cc2s1,9,-27,109,24
COc1cc(OC)cc(N(C(=O)C2COc3ccccc3O2)C(C(=O)NC2CCCCC2)c2ccc(O)cc2)c1 (stereo not given),15,7,76*,17
Cc1nn(C)cc1C(C(=O)NC1CCCCC1)N(C(=O)Cc1cccs1)c1ccc(C(C)C)cc1 (stereo not given),4,-3,96,54
Cn1c(SCCCC(=O)c2ccc(F)cc2)nnc1-c1ccncc1,9,-3,.,16
O=S(=O)(NCc1ccccc1)c1ccc(S(=O)(=O)N(Cc2ccccn2)Cc2ccco2)cc1,15,13,76*,29
Cc1cccc(C(=O)NC2CC(C)(C)NC(C)(C)C2)c1,82*,-35,105,14
Cc1ccccc1OCC(=O)OCC(=O)NCc1ccco1,.,23,99,.
O=C1NC(=O)C(CC(=O)N(c2ccccc2)C2(C(=O)NC3CCCC3)CCCCC2)N1 (stereo not given),52*,31,104,29

# Source: PubChem
